Measurements from ChEMBL document CHEMBL4725432, “Dethioacylation by Sirtuins 1-3: Considerations for Drug Design Using Mechanism-Based Sirtuin Inhibition” (ACS Med Chem Lett, 2020).
Activity calls are given as the source filed them. The rule behind the calls is not given here.

How the values were obtained:
[1] = Metabolic stability of compound in human serum assessed as half life incubated for >10 mins measured after 90 mins by HPLC analysis; type: ADME, cell-free
[2] = biological target: T1, NAD-dependent protein deacetylase sirtuin-1 (Homo sapiens) (UniProt Q96EB6); experiment: Inhibition of human recombinant N-terminal GST-tagged SIRT1 (193 to 741 residues) deacetylation activity in presence of substrate and NAD+ at 15 uM after 60 mins by reversed-phase UPLC-MS analysis relative to control
T1 sequence (whole entry): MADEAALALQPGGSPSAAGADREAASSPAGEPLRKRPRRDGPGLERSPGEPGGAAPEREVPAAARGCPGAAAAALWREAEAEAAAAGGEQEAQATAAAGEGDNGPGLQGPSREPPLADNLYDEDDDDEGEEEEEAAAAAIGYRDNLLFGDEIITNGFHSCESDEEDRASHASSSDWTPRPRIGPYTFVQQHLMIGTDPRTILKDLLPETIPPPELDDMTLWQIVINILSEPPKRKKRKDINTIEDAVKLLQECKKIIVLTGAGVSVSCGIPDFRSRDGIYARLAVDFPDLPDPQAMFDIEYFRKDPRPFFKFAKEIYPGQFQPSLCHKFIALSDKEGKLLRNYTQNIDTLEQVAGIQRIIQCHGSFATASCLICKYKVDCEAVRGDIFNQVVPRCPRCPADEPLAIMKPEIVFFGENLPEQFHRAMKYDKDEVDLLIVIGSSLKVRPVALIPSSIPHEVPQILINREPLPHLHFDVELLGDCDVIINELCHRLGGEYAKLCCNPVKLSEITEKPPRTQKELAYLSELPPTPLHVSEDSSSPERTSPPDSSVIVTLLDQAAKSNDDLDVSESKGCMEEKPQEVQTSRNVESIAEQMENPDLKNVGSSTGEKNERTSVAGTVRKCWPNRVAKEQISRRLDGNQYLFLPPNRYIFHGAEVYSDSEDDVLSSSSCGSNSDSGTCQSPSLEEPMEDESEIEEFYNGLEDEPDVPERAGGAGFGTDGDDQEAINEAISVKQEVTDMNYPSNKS

[3] = biological target: T1, NAD-dependent protein deacetylase sirtuin-1 (Homo sapiens); experiment: Inhibition of SIRT1 in HEK293 cells assessed as increase in p53 acetylation co-treated with TSA at 25 uM for 6 hrs by western blot analysis; type: cell-based
Procedure, shortened: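 HEK293 cells exposed 6 h to compound at 25 μM together with TSA (1 μM). Whole-cell lysates immunoblotted for Ac-p53 (K382) and total p53. Ratio Ac-p53/p53 normalized to DMSO control. Two independent experiments in duplicate, SEM.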

[4] = biological target: T1, NAD-dependent protein deacetylase sirtuin-1 (Homo sapiens); experiment: Inhibition of human N-terminal GST-tagged SIRT1 (193 to 741 residues) expressed in Escherichia coli preincubated with NAD+ for 30 mins using Ac-Gln-Pro-Lys-Lys(Ac)-AMC (oxo-10) as substrate at 1 to 100 uM measured after 90 mins by fluorescence assay; conditions: dose microM 1-100, time 120.0 min
Procedure, shortened: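 Recombinant SIRT1 (100 nM) preincubated 30 min with compound, either with or without NAD+ (500 μM), before the fluorogenic deacetylation read-out. Single-dose %-inhibition. Two independent experiments in duplicate, standard deviation.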

[5] = biological target: T1, NAD-dependent protein deacetylase sirtuin-1 (Homo sapiens); experiment: Inhibition of human recombinant N-terminal GST-tagged SIRT1 (193 to 741 residues) deacetylation activity in presence of substrate and NAD+ at 15 uM after 30 mins by reversed-phase UPLC-MS analysis relative to control
[6] = biological target: T2, NAD-dependent protein deacetylase sirtuin-2 (Homo sapiens) (UniProt Q8IXJ6); experiment: Inhibition of human recombinant C-terminal His-tagged SIRT2 (50 to 356 residues) deacetylation activity in presence of substrate and NAD+ incubated for 60 mins measured after 90 mins by fluorescence assay
T2 sequence (whole entry): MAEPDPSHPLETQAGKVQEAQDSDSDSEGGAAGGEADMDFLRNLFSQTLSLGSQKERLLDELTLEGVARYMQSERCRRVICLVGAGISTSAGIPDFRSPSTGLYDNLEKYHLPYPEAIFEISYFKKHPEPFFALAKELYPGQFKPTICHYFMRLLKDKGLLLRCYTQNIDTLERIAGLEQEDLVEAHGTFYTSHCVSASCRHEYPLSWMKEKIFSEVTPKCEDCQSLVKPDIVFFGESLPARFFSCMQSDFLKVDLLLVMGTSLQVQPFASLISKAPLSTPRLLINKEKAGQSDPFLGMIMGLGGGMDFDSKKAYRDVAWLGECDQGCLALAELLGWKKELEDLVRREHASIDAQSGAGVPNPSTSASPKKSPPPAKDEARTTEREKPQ
Procedure, shortened: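 Recombinant SIRT2 (100 nM or 250 nM) incubated with fluorogenic thioacyl or oxo lysine-AMC substrates plus NAD+. Deacylation read by fluorescence. Two independent experiments in duplicate, standard deviation.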

[7] = biological target: T3, NAD-dependent protein deacetylase sirtuin-2 (Homo sapiens, UniProt Q8IXJ6); experiment: Inhibition of human C-terminal His-tagged SIRT2 (50 to 356 residues) expressed in Escherichia coli using Ac-Gln-Pro-Lys-Lys(pro)-AMC (oxo-11) as substrate by fluorescence assay
T3 sequence (Q8IXJ6 whole entry): T2 sequence (whole entry)

[8] = biological target: T4, NAD-dependent protein deacetylase sirtuin-1 (Homo sapiens, UniProt Q96EB6); experiment: Inhibition of human recombinant N-terminal GST-tagged SIRT1 (193 to 741 residues) expressed in Escherichia coli using Ac-Gln-Pro-Lys-Lys(Ac)-AMC (oxo-10) as substrate by fluorescence assay
T4 sequence (Q96EB6 whole entry): T1 sequence (whole entry)

[9] = biological target: T1, NAD-dependent protein deacetylase sirtuin-1 (Homo sapiens); experiment: Inhibition of human N-terminal GST-tagged SIRT1 (193 to 741 residues) expressed in Escherichia coli preincubated without NAD+ for 30 mins using Ac-Gln-Pro-Lys-Lys(Ac)-AMC (oxo-10) as substrate at 1 to 100 uM measured after 90 mins by fluorescence assay; conditions: dose microM 1-100, time 30.0 min
[10] = biological target: T5, NAD-dependent protein deacetylase sirtuin-3, mitochondrial (Homo sapiens) (UniProt Q9NTG7); experiment: Inhibition of human N-terminal GST-tagged SIRT3 (102 to 399 residues) expressed in Escherichia coli using Ac-Gln-Pro-Lys-Lys(but)-AMC (oxo-12) as substrate at 100 uM by fluorescence assay relative to control
T5 sequence (whole entry): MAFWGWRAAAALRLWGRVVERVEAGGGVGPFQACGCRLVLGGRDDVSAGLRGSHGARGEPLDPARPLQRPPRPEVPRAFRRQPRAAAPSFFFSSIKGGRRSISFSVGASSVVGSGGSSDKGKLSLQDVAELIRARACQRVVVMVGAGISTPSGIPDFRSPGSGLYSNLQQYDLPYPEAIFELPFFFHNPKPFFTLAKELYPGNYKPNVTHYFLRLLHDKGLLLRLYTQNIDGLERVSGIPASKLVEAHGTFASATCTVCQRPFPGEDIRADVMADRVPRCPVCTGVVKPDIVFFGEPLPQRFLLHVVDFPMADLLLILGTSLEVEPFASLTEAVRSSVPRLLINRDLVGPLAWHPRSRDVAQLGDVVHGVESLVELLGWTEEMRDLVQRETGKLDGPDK

[11] = biological target: T1, NAD-dependent protein deacetylase sirtuin-1 (Homo sapiens); experiment: Inhibition of human recombinant N-terminal GST-tagged SIRT1 (193 to 741 residues) deacetylation activity in presence of substrate and NAD+ at 15 uM after 15 to 60 mins by reversed-phase UPLC-MS analysis; conditions: time min 15-60

CC(=S)NCCCC[C@H](NC(=O)OCc1ccccc1)C(=O)N[C@@H](Cc1c[nH]c2ccccc12)C(=O)NC(C)C
half-life [1]: > 7 h | inhibition [2]: 7% | inhibition [3]: Active | inhibition [4]: Active | inhibition [5]: 3% | inhibition [6]: inactive

CCC(=S)NCCCC[C@H](NC(=O)OCc1ccccc1)C(=O)N[C@@H](Cc1c[nH]c2ccccc12)C(=O)NC(C)C
half-life [1]: 7 h | IC50 [7]: 2.2 µM | IC50 [8]: 0.51 µM | inhibition [9]: inactive | inhibition [10]: 19% | inhibition [4]: inactive | inhibition [6]: inactive | inhibition [11]: Active
